Assay results as given in ChEMBL document CHEMBL5385951, “Accraspiroketides A-B, Phenylnaphthacenoid-Derived Polyketides with Unprecedented [6 + 6+6 + 6] + [5 + 5] Spiro-Architecture” (2024).
Converted amounts (≈) assume the structure as drawn.

Columns and labels:
Assay type in all cases: functional
Staphylococcus aureus = test: Antibacterial activity against Staphylococcus aureus ATCC 25923 assessed as inhibition of bacterial growth incubated for 24 hrs by broth microdilution method
Enterococcus faecalis = test: Antibacterial activity against Enterococcus faecalis ATCC 29212 assessed as inhibition of bacterial growth incubated for 24 hrs by broth microdilution method
Enterococcus faecium [1] = test: Antibacterial activity against Enterococcus faecium clinical isolate K59-68 assessed as inhibition of bacterial growth incubated for 24 hrs by broth microdilution method
Procedure, shortened: (§1)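 Broth microdilution per published protocols (CLSI dilution method for aerobically growing bacteria). E. faecium strains K59-68 and K60-39 are clonal complex 17 sub-cluster clinical bloodstream isolates from patients at University Hospital of North Norway. Ampicillin served as positive control and DMSO as negative control. MIC was determined from triplicate assays.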

Enterococcus faecium [2] = test: Antibacterial activity against Enterococcus faecium clinical isolate K60-39 assessed as inhibition of bacterial growth incubated for 24 hrs by broth microdilution method; procedure, shortened: as §1

MIC (Staphylococcus aureus)	MIC (Enterococcus faecalis)	MIC (Enterococcus faecium [1])	MIC (Enterococcus faecium [2])	SMILES
3.1 mg/L (≈ 5.4 µM)	3.1 mg/L (≈ 5.4 µM)	1.5 mg/L (≈ 2.61 µM)	4 mg/L (≈ 6.97 µM)	COc1cc2c(c(O)c1Cl)C(=O)c1c(cc3cc(O)cc4c3c1O[C@@]41C(C)=C(C(=O)O)C(Cl)=C1Cl)C2(C)C
6.3 mg/L (≈ 10.4 µM)	3.1 mg/L (≈ 5.1 µM)	1.5 mg/L (≈ 2.47 µM)	4.7 mg/L (≈ 7.73 µM)	COc1cc2c(c(O)c1Cl)C(=O)c1c(cc3c(Cl)c(O)cc4c3c1O[C@@]41C(C)=C(C(=O)O)C(Cl)=C1Cl)C2(C)C

SMILES	MIC (Staphylococcus aureus)	MIC (Enterococcus faecalis)	MIC (Enterococcus faecium [1])	MIC (Enterococcus faecium [2])
CC1(C)S[C@@H]2[C@H](NC(=O)[C@H](N)c3ccccc3)C(=O)N2[C@H]1C(=O)O [AMPICILLIN]	0.5 mg/L (≈ 1.43 µM)	1 mg/L (≈ 2.86 µM)	1.5 mg/L (≈ 4.29 µM)	25 mg/L (≈ 71.5 µM)
